This is an account of results in ChEMBL document CHEMBL3758162, “Synthesis, biological characterization and molecular modeling insights of spirochromanes as potent HDAC inhibitors” (Eur J Med Chem, 2016).

Data set [1] has as its system A549. The data set can be described thus: Antiproliferative activity against human A549 cells assessed as cell viability after 72 hrs by CellTitre-Glo luminescent assay. It counts as functional, cell-based.
Data set [2] relates to K562. The data set can be described thus: Antiproliferative activity against human K562 cells assessed as cell viability after 72 hrs by CellTitre-Glo luminescent assay. It counts as functional, cell-based.
The nature of data set [3]: Antiproliferative activity against human HCT116 cells assessed as cell viability after 72 hrs by CellTitre-Glo luminescent assay. It counts as functional, cell-based, HCT-116.
Data set [4] concerns the target Histone deacetylase. Briefly: Inhibition of HDAC in human HeLa cells nuclear extract using Fluor de lys as substrate after 15 mins by fluorometric analysis. It counts as cell-based.
Data set [5] can be described thus: Metabolic stability in mouse liver microsomes assessed as compound remaining at 1 uM preincubated for 10 mins measured after 30 mins by LC-MS/MS analysis. The note with it: liver microsomes, read-out: Stability. The data set is classed as ADME. The method in brief: (§1)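 Compound at 1 µM pre-incubated 10 min at 37 °C in potassium phosphate buffer pH 7.4 with 0.5 mg/mL mouse or human hepatic microsomes. Parent quantified by LC-MS/MS (ESI+, MRM, verapamil internal standard). % remaining = peak area at 30 min / area at 0 min × 100; n≥2, mean.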
For orientation: Liver microsomes are vesicles of endoplasmic reticulum, rich in cytochrome P450 enzymes.

A short description of data set [6]: Metabolic stability in human liver microsomes assessed as compound remaining at 1 uM preincubated for 10 mins measured after 30 mins by LC-MS/MS analysis. As to conditions: liver microsomes, read-out: Stability. It counts as ADME. The method in brief: as §1

pIC50: −log10 of the molar value.

As for `CN1CC2(CC(=O)c3cc(/C=C/C(=O)NO)ccc3O2)C1`, the pIC50 was 6.37 in data set [1] (Homo sapiens, A549, 72 h); 6.77 in data set [2] (Homo sapiens, K562, 72 h); 6.75 in data set [3] (Homo sapiens, HCT-116, 72 h). In data set [4], the IC50 worked out at 0.168 µM.

Consider `O=C(/C=C/c1ccc2c(c1)C(=O)CC1(CCN(Cc3ccc(F)cc3)C1)O2)NO` (stereo not drawn), for which the pIC50 is 6.19 in data set [1] (Homo sapiens, A549, 72 h); 6.55 in data set [2] (Homo sapiens, K562, 72 h); 6.75 in data set [3] (Homo sapiens, HCT-116, 72 h). The IC50 in data set [4] worked out at 0.196 µM.

For the molecule `O=C(/C=C/c1ccc2c(c1)C(=O)CC1(CN(Cc3ccc(F)cc3)C1)O2)NO`, the pIC50 in data set [1] (Homo sapiens, A549, 72 h) is 6.16; in data set [2] (Homo sapiens, K562, 72 h), 6.52; in data set [3] (Homo sapiens, HCT-116, 72 h) it was 6.72. The IC50 in data set [4] worked out at 0.13 µM.

In the case of `CCOC(=O)N1CC2(CC(=O)c3cc(/C=C/C(=O)NO)ccc3O2)C1`, the pIC50 is 5.31 in data set [1] (Homo sapiens, A549, 72 h); 5.73 in data set [2] (Homo sapiens, K562, 72 h); 5.91 in data set [3] (Homo sapiens, HCT-116, 72 h). In data set [4], this molecule came in with an IC50 of 0.286 µM.

For `O=C(/C=C/c1ccc2c(c1)C(=O)CC1(CN(C(=O)c3ccccc3)C1)O2)NO`, the pIC50 in data set [1] (Homo sapiens, A549, 72 h) is 5.88; in data set [2] (Homo sapiens, K562, 72 h) it was 6.42; in data set [3] (Homo sapiens, HCT-116, 72 h) it was 6.53. Also, in data set [4], the IC50 was determined as 0.081 µM.

Take `O=C(/C=C/c1ccc2c(c1)C(=O)CC1(CN(CCc3ccccc3)C1)O2)NO`: the pIC50 in data set [1] (Homo sapiens, A549, 72 h) was 6.05; in data set [2] (Homo sapiens, K562, 72 h), 6.60; in data set [3] (Homo sapiens, HCT-116, 72 h), 6.66. This molecule also registered an IC50 in data set [4] of 0.219 µM.

With `CC(=O)N1CC2(CC(=O)c3cc(/C=C/C(=O)NO)ccc3O2)C1`, the pIC50 in data set [1] (Homo sapiens, A549, 72 h) was 4.32; in data set [2] (Homo sapiens, K562, 72 h) it was 4.82; in data set [3] (Homo sapiens, HCT-116, 72 h) it was 4.98. This molecule also came in with an IC50 in data set [4] of 0.485 µM.

For the molecule `O=C(/C=C/c1ccc2c(c1)C(=O)CC1(CNC1)O2)NO`, the pIC50 in data set [1] (Homo sapiens, A549, 72 h) is 5.07; in data set [2] (Homo sapiens, K562, 72 h), 5.59; in data set [3] (Homo sapiens, HCT-116, 72 h), 5.43. Besides, the IC50 in data set [4] came out at 0.228 µM.

As for `O=C(/C=C/c1ccc2c(c1)C(=O)CC1(CCCN(CCc3ccccc3)C1)O2)NO` (racemic), the pIC50 in data set [1] (Homo sapiens, A549, 72 h) was 6.80; in data set [2] (Homo sapiens, K562, 72 h), 6.97; in data set [3] (Homo sapiens, HCT-116, 72 h) it was 7.28. For the same molecule, the values for the remaining at 0.5 h, 1 µM in data set [5] and in data set [6] were 19% and 16%, respectively. Further, in data set [4], the IC50 came out at 0.001 µM.

As to `O=C(/C=C/c1ccc2c(c1)C(=O)CC1(CCCN(C(=O)c3ccccc3)CC1)O2)NO` (racemic), the pIC50 in data set [1] (Homo sapiens, A549, 72 h) is 5.42; in data set [2] (Homo sapiens, K562, 72 h), 5.95; in data set [3] (Homo sapiens, HCT-116, 72 h) it was 6.21. The IC50 in data set [4] was determined as 0.11 µM.

In the case of `Cn1cc(CN2CCCC3(CC(=O)c4cc(/C=C/C(=O)NO)ccc4O3)C2)c2ccccc21` (racemic), the pIC50 was 6.37 in data set [1] (Homo sapiens, A549, 72 h); 6.83 in data set [2] (Homo sapiens, K562, 72 h); 7.11 in data set [3] (Homo sapiens, HCT-116, 72 h). Moreover, the values for the remaining at 0.5 h, 1 µM in data set [5] and in data set [6] were 23% and 19%, respectively. Besides, in data set [4], the IC50 is 0.183 µM.

In the case of `O=C(/C=C/c1ccc2c(c1)C(=O)CC1(CCCN(Cc3ccccc3)C1)O2)NO` (racemic), the pIC50 in data set [1] (Homo sapiens, A549, 72 h) is 6.08; in data set [2] (Homo sapiens, K562, 72 h), 6.37; in data set [3] (Homo sapiens, HCT-116, 72 h) it was 6.41. For the same molecule, in data set [4], the IC50 is 0.056 µM.

On to `O=C(/C=C/c1ccc2c(c1)C(=O)CC1(CCCN(C(=O)c3ccccc3)C1)O2)NO` (racemic), for which the pIC50 in data set [1] (Homo sapiens, A549, 72 h) is 5.38; in data set [2] (Homo sapiens, K562, 72 h) it was 5.70; in data set [3] (Homo sapiens, HCT-116, 72 h) it was 5.88. The same molecule registered an IC50 in data set [4] of 0.165 µM.

In the case of `O=C(/C=C/c1ccc2c(c1)C(=O)CC1(CCCN(Cc3ccc(F)cc3)C1)O2)NO` (racemic), the pIC50 in data set [1] (Homo sapiens, A549, 72 h) is 5.94; in data set [2] (Homo sapiens, K562, 72 h), 6.26; in data set [3] (Homo sapiens, HCT-116, 72 h), 6.43. Moreover, in data set [4], the IC50 is 0.034 µM.

`CC(=O)N1CCCC2(CC(=O)c3cc(/C=C/C(=O)NO)ccc3O2)C1` (racemic): the pIC50 was 4.84 in data set [1] (Homo sapiens, A549, 72 h); 5.25 in data set [2] (Homo sapiens, K562, 72 h); 5.49 in data set [3] (Homo sapiens, HCT-116, 72 h). The IC50 in data set [4] was 0.207 µM.

With `CCOC(=O)N1CCC2(CC(=O)c3cc(/C=C/C(=O)NO)ccc3O2)C1` (racemic), the pIC50 in data set [1] (Homo sapiens, A549, 72 h) is 6.08; in data set [2] (Homo sapiens, K562, 72 h) it was 6.14; in data set [3] (Homo sapiens, HCT-116, 72 h), 6.45. The same molecule had an IC50 in data set [4] of 0.15 µM.

For `O=C(/C=C/c1ccc2c(c1)C(=O)CC1(CCN(C(=O)c3ccccc3)C1)O2)NO` (racemic), the pIC50 was 5.68 in data set [1] (Homo sapiens, A549, 72 h); 6.27 in data set [2] (Homo sapiens, K562, 72 h); 6.29 in data set [3] (Homo sapiens, HCT-116, 72 h). The molecule further gave an IC50 in data set [4] of 0.187 µM.

In the case of `O=C(/C=C/c1ccc2c(c1)C(=O)CC1(CCNC1)O2)NO` (racemic), the pIC50 in data set [1] (Homo sapiens, A549, 72 h) is 5.63; in data set [2] (Homo sapiens, K562, 72 h) it was 5.38; in data set [3] (Homo sapiens, HCT-116, 72 h), 5.64. The IC50 in data set [4] stood at 0.131 µM.

Consider `O=C(/C=C/c1ccc2c(c1)C(=O)CC1(CCCNC1)O2)NO` (racemic), for which the pIC50 is 6.15 in data set [1] (Homo sapiens, A549, 72 h); 6.26 in data set [2] (Homo sapiens, K562, 72 h); 6.64 in data set [3] (Homo sapiens, HCT-116, 72 h). In data set [4], this molecule came in with an IC50 of 0.136 µM.

Regarding `Cn1cc(CN2CCC3(CC(=O)c4cc(/C=C/C(=O)NO)ccc4O3)C2)c2ccccc21` (racemic), the pIC50 in data set [1] (Homo sapiens, A549, 72 h) was 6.74; in data set [2] (Homo sapiens, K562, 72 h) it was 7.29; in data set [3] (Homo sapiens, HCT-116, 72 h), 7.33. Moreover, the remaining at 0.5 h, 1 µM was determined as 8% in data set [5] and 16% in data set [6]. In data set [4], this molecule showed an IC50 of 0.085 µM.

Turning to `CN1CCC2(CC(=O)c3cc(/C=C/C(=O)NO)ccc3O2)C1` (racemic), the pIC50 in data set [1] (Homo sapiens, A549, 72 h) is 6.45; in data set [2] (Homo sapiens, K562, 72 h), 6.70; in data set [3] (Homo sapiens, HCT-116, 72 h), 6.84. The same molecule returned an IC50 in data set [4] of 0.119 µM.

For `CCOC(=O)N1CCCC2(CC(=O)c3cc(/C=C/C(=O)NO)ccc3O2)C1` (racemic), the pIC50 in data set [1] (Homo sapiens, A549, 72 h) was 5.64; in data set [2] (Homo sapiens, K562, 72 h), 6.03; in data set [3] (Homo sapiens, HCT-116, 72 h), 6.17. The IC50 in data set [4] stood at 0.232 µM.

`CC(=O)N1CCCC2(CC1)CC(=O)c1cc(/C=C/C(=O)NO)ccc1O2` (racemic): the pIC50 is 4.70 in data set [1] (Homo sapiens, A549, 72 h); 5.29 in data set [2] (Homo sapiens, K562, 72 h); 5.45 in data set [3] (Homo sapiens, HCT-116, 72 h). Moreover, in data set [4], the IC50 amounted to 0.323 µM.

On to `CC(=O)N1CCC2(CC(=O)c3cc(/C=C/C(=O)NO)ccc3O2)C1` (racemic), for which the pIC50 was less than 4.30 in data set [1] (Homo sapiens, A549, 72 h); less than 4.30 in data set [2] (Homo sapiens, K562, 72 h); less than 4.30 in data set [3] (Homo sapiens, HCT-116, 72 h). The molecule also gave an IC50 in data set [4] of 0.955 µM.

As for `O=C(/C=C/c1ccc2c(c1)C(=O)CC1(CCCNCC1)O2)NO` (racemic), the pIC50 in data set [1] (Homo sapiens, A549, 72 h) is 5.51; in data set [2] (Homo sapiens, K562, 72 h), 5.22; in data set [3] (Homo sapiens, HCT-116, 72 h) it was 5.97. This molecule also registered an IC50 in data set [4] of 0.134 µM.

Regarding `CCOC(=O)N1CCCC2(CC1)CC(=O)c1cc(/C=C/C(=O)NO)ccc1O2` (racemic), the negative logarithm of the IC50 (pIC50) in data set [1] (Homo sapiens, A549, 72 h) is 5.24; in data set [2] (Homo sapiens, K562, 72 h), 5.78; in data set [3] (Homo sapiens, HCT-116, 72 h) it was 6.00. Further, the IC50 in data set [4] was determined as 0.3 µM.

Turning to `O=C(/C=C/c1ccc2c(c1)C(=O)CC1(CCCN(Cc3ccccc3)C1)O2)NO` (single isomer, unassigned; (-)), the pIC50 in data set [1] (a549) was 5.97; in data set [2] (k562) it was 6.36; in data set [3] (hct-116), 6.49. The same molecule gave an IC50 in data set [4] of 0.084 µM.

Consider `O=C(/C=C/c1ccc2c(c1)C(=O)CC1(CCCN(Cc3ccccc3)C1)O2)NO` (stereo in doubt; 33j), for which the pIC50 in data set [1] (a549) is 5.84; in data set [2] (k562), 6.28; in data set [3] (hct-116) it was 6.35. The molecule also gave an IC50 in data set [4] of 0.143 µM.

The term pIC50 denotes the IC50 on a negative log10 scale, so that one unit is a factor of ten. The term IC50 denotes the concentration needed to halve the response being measured. Read a low IC50 as inhibition by little substance.
